Activity calls are given as the source filed them. The calls are words filed in the database; no cut-off is given here.
How the values were obtained:
[1] = target: T1, Ubiquitin carboxyl-terminal hydrolase 30 (Homo sapiens) (UniProt Q70CQ3); experiment: Inhibition of GST-tagged recombinant USP30 (unknown origin) using Ub-Lys-TAMRA as substrate at 1 uM incubated for 30 mins by fluorescence polarization assay
T1 sequence (whole entry): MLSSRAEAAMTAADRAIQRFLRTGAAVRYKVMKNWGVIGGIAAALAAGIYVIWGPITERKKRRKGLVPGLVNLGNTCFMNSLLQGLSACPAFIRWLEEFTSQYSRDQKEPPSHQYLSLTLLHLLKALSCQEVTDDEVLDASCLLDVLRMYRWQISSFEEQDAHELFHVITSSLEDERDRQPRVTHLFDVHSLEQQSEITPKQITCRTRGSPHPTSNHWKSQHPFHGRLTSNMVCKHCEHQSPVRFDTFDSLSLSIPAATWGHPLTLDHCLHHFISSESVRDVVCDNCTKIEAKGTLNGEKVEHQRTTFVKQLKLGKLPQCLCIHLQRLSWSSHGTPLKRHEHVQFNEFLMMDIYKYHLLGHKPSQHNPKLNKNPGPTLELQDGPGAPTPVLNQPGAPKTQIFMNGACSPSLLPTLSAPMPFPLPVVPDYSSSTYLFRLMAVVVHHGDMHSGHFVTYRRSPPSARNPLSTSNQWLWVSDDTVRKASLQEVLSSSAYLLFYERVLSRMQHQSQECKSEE

[2] = target: Ubiquitin carboxyl-terminal hydrolase isozyme L1 (Homo sapiens) (UniProt P09936); experiment: Inhibition of UCHL1 in human HEK293 cells using HA-Ub-VME as substrate at 0.1 to 10 uM incubated for 1 hr by immunoblotting analysis; format: cell-based; settings: dose 0.1-10 µM
Procedure, shortened: (§1)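 Near-confluent HEK293 cells treated with compound in medium for 1 h at 37 °C, lysed in Tris/NP-40/CHAPS buffer with benzonase. Lysate (20 µg) reacted with HA-Ahx-Ahx-Ub-VME (0.5 µg) 15 min at room temperature, boiled 5 min at 95 °C in SDS loading buffer with BME, SDS-PAGE and immunoblot.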

[3] = target: T2, Ubiquitin carboxyl-terminal hydrolase isozyme L5 (Homo sapiens) (UniProt Q9Y5K5); experiment: Inhibition of UCHL5 in human HEK293 cells using HA-Ub-VME as substrate at 0.1 to 10 uM incubated for 1 hr by immunoblotting analysis; format: cell-based; settings: dose 0.1-10 µM; procedure, shortened: as §1
T2 sequence (whole entry): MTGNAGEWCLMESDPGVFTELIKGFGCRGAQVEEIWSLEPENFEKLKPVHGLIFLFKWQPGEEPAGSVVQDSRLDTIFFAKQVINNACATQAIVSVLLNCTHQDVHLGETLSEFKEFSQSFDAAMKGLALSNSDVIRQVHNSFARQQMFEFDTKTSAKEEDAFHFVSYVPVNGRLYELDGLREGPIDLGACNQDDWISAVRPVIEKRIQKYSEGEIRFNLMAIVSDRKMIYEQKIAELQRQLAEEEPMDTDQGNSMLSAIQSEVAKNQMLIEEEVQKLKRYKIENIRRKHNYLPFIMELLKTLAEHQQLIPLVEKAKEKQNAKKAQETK

[4] = Cytotoxicity against human HEK293 cells assessed as reduction in cell growth incubated for 72 hrs by live-cell time-lapse imaging; format: toxicity, cell-based
Procedure, shortened: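 HEK293 cells, 1,000 per well, seeded 24 h before exposure to 7 serial dilutions, in triplicate. Confluence imaged every 2 h for 72 h by IncuCyte live-cell time-lapse imaging. EC50 from four-parameter dose-response fit; mean ± SD of 12 technical replicates.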

[5] = target: Ubiquitin carboxyl-terminal hydrolase isozyme L1 (Homo sapiens) (UniProt P09936); experiment: Binding affinity to GST-tagged recombinant UCHL1 (unknown origin) assessed as covalent adduct formation at 13 uM incubated for 1 hr by LC-ESI-MS analysis
[6] = target: T3, Ubiquitin carboxyl-terminal hydrolase BAP1 (Homo sapiens) (UniProt Q92560); experiment: Inhibition of BAP1 in human HEK293 cells using HA-Ub-VME as substrate at 0.1 to 10 uM incubated for 1 hr by immunoblotting analysis; format: cell-based; settings: dose 0.1-10 µM; procedure, shortened: as §1
T3 sequence (whole entry): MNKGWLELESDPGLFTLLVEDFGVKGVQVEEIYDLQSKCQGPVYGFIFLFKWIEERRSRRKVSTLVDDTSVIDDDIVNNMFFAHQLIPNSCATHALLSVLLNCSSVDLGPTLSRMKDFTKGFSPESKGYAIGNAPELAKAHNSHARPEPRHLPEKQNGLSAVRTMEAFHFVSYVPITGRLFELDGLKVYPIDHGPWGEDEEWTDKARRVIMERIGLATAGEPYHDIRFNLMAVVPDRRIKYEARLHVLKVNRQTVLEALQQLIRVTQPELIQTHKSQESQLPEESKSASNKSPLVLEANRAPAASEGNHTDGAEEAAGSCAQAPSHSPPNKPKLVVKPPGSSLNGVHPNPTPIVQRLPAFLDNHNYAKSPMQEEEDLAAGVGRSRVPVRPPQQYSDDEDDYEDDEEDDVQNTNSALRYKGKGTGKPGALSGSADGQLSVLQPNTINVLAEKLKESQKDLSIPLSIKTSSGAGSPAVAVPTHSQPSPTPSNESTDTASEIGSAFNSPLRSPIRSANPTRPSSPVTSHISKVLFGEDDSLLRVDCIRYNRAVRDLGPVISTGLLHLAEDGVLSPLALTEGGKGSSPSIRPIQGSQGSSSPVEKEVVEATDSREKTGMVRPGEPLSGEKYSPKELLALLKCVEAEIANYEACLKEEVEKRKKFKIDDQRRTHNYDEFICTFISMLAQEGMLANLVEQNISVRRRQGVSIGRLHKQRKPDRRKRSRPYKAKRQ

[7] = target: T4, Ubiquitin carboxyl-terminal hydrolase isozyme L1 (Homo sapiens, UniProt P09936); experiment: Inhibition of FLAG-tagged UCHL1 (unknown origin) expressed in CAL-51 cells using HA-Ub-VME as substrate incubated for 30 mins by HTRF assay; format: cell-based
T4 sequence (P09936 whole entry): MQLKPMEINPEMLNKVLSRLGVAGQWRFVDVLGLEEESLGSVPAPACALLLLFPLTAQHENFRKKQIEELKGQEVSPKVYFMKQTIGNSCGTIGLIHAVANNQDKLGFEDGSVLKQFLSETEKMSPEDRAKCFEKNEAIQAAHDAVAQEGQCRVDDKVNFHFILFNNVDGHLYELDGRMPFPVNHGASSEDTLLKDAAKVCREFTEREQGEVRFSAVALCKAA
Procedure, shortened: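 Cal51 cells stably expressing FLAG-UCHL1, plated overnight, exposed to compound 1 h at 37 °C. Washed, lysed 30 min on ice in Tris/NaCl/NP-40/CHAPS/MgCl2/BME buffer. Lysate mixed with HA-Ub-VME (100 nM) 30 min RT; anti-FLAG cryptate and anti-HA-XL added, overnight at 4 °C. HTRF Delta F read; IC50 by four-parameter fit, two biological triplicates.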

inhibition [1] | inhibition [2] | inhibition [3] | Activity [5] | inhibition [6] | IC50 [7] | SMILES | EC50 at 72 h [4]
Active | Active | Active | Active | Active | 550 nM | N#CN1CC[C@H](C(=O)Nc2ncc(-c3ccccc3)s2)C1 | 730 nM
Active | Active | Active | Active | Active | 830 nM | C#Cc1ccc(-c2cnc(NC(=O)[C@H]3CCN(C#N)C3)s2)cc1 | 350 nM

Source: ChEMBL document CHEMBL5107948, “Activity-based protein profiling reveals deubiquitinase and aldehyde dehydrogenase targets of a cyanopyrrolidine probe” (RSC Med Chem, 2021)
